Columns and labels:
Assay type in all cases: ADME, organism-based
Cavia porcellus [1] = species on record: Cavia porcellus; test: Tested for antimuscarinic potency on guinea pig ileum; settings: for Kb: Cavia porcellus, Ileum, read-out: pA2 (converted)
Cavia porcellus [2] = species on record: Cavia porcellus; test: Tested for antimuscarinic potency on guinea pig heart force; settings: for Kb: Cavia porcellus, Heart, read-out: pA2 (converted)
How it was run: (§1)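 Guinea pig heart (force and rate) antagonism of carbachol as agonist; pA2 from Schild plot with slope constrained to 1; six to eight replications. Where an antagonist lowered the carbachol maximum at 1×10^-5 M, −log Kb was instead calculated from log(Dr − 1) = log[ant.] − log Kb at a single antagonist concentration of 3×10^-6 M.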

Cavia porcellus [3] = species on record: Cavia porcellus; test: Tested for antimuscarinic potency on guinea pig heart rate; settings: for Kb: Cavia porcellus, Heart, read-out: pA2 (converted); how it was run: as §1
Rattus norvegicus = species on record: Rattus norvegicus; test: Tested for antimuscarinic potency on rat bladder; settings: for Kb: Rattus norvegicus, read-out: pA2 (converted)

CN(C)C[C@@H]1CS[C@@](c2ccccc2)(C2CCCCC2)O1 (racemic)
Kb (Cavia porcellus [1]): 37.2 nM | Kb (Cavia porcellus [2]): 263 nM | Kb (Cavia porcellus [3]): 162 nM | Kb (Rattus norvegicus): 123 nM

CN(C)C[C@@H]1CS[C@](c2ccccc2)(C2CCCCC2)O1 (racemic)
Kb (Cavia porcellus [1]): 12 nM | Kb (Cavia porcellus [2]): 33.1 nM | Kb (Cavia porcellus [3]): 37.2 nM | Kb (Rattus norvegicus): 44.7 nM

C[N+](C)(C)C[C@@H]1CS[C@](c2ccccc2)(C2CCCCC2)O1.[I-] (racemic)
pA2 (Cavia porcellus [1]): 8.26 | Kb (Cavia porcellus [2]): 7.76 nM | Kb (Cavia porcellus [3]): 7.24 nM | pA2 (Rattus norvegicus): 8.05

C[N+](C)(C)C[C@@H]1CS[C@@](c2ccccc2)(C2CCCCC2)O1.[I-] (racemic)
pA2 (Cavia porcellus [1]): 8.38 | pA2 (Cavia porcellus [2]): 8.13 | pA2 (Cavia porcellus [3]): 7.91 | pA2 (Rattus norvegicus): 8.22

C[N+](C)(C)C[C@@H]1CS[C@@](c2ccccc2)(C2CCCCC2)O1.[I-] (stereo in doubt; (+)4)
pA2 (Cavia porcellus [1]): 8.79 | pA2 (Cavia porcellus [2]): 8.47 | pA2 (Cavia porcellus [3]): 8.35 | pA2 (Rattus norvegicus): 8.58

C[N+](C)(C)C[C@@H]1CS[C@](c2ccccc2)(C2CCCCC2)O1.[I-] (stereo in doubt; (+)-2)
pA2 (Cavia porcellus [1]): 8.57 | pA2 (Cavia porcellus [2]): 8.1 | pA2 (Cavia porcellus [3]): 8.05 | pA2 (Rattus norvegicus): 8.29

C[N+](C)(C)C[C@@H]1CS[C@](c2ccccc2)(C2CCCCC2)O1.[I-] (stereo in doubt; (-)2)
pA2 (Cavia porcellus [1]): 7.86 | pA2 (Cavia porcellus [2]): 8.07 | pA2 (Cavia porcellus [3]): 8.06 | pA2 (Rattus norvegicus): 7.61

C[N+](C)(C)C[C@@H]1CS[C@@](c2ccccc2)(C2CCCCC2)O1.[I-] (stereo in doubt; (-)4)
pA2 (Cavia porcellus [1]): 7.86 | pA2 (Cavia porcellus [2]): 8.16 | pA2 (Cavia porcellus [3]): 7.99 | pA2 (Rattus norvegicus): 7.45

CN1[C@@H]2CC[C@H]1C[C@@H](OC(=O)C(CO)c1ccccc1)C2 (stereo partly drawn) [ATROPINE]
Kb (Rattus norvegicus): 1.29 nM
